ChEMBL document CHEMBL1649407, “Part I: Synthesis, cancer chemopreventive activity and molecular docking study of novel quinoxaline derivatives” (Eur J Med Chem, 2011)

Key:
[1] = Cytotoxicity against human Raji cells assessed as cell viability at 1000 molar ratio by trypan blue staining method
Mus musculus [2] = assay: Inhibition of DMBA-initiated/TPA-promoted carcinogenesis in ICR mouse assessed as mouse bearing papillomas at 85 nmol administered 1 hr before TPA treatment measured after 17 weeks by two-stage carcinogenesis test; format: functional; design: scale not given: the % may be the effect or the level left
Summary of the method: (§1)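 Female SPF ICR mice, 6 weeks old, 15 per group, backs shaved. Initiation: topical DMBA (390 nmol) in 0.1 mL acetone. Promotion began one week later: TPA (1.7 nmol) in 0.1 mL acetone, twice weekly. Test compound (85 nmol) in 0.1 mL acetone applied topically 1 h before each promotion. Papilloma-bearing mice and papillomas per mouse scored weekly for 20 weeks. Tumor type confirmed histologically. Student's t-test.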

Mus musculus [3] = assay: Inhibition of DMBA-initiated/TPA-promoted carcinogenesis in ICR mouse assessed as mouse bearing papillomas at 85 nmol administered 1 hr before TPA treatment measured after 20 weeks by two-stage carcinogenesis test; format: functional; design: scale not given: the % may be the effect or the level left; summary of the method: as §1
Mus musculus [4] = assay: Toxicity in topically treated ICR mouse assessed as lesional damage; format: organism-based; conditions: in vivo, topical_or_ocular
Summary of the method: (§2)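 Treated areas of shaved back skin were inspected during the DMBA/TPA two-stage study, where test compound (85 nmol in acetone) was applied topically before each twice-weekly TPA promotion. Scored for lesional damage and for inflammation (edema, erosion, ulcer).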

Mus musculus [5] = assay: Inhibition of DMBA-initiated/TPA-promoted carcinogenesis in ICR mouse assessed as mouse bearing papillomas at 85 nmol administered 1 hr before TPA treatment measured after 18 weeks by two-stage carcinogenesis test; format: functional; design: scale not given: the % may be the effect or the level left; summary of the method: as §1
Mus musculus [6] = assay: Toxicity in topically treated ICR mouse assessed as inflammation; format: organism-based; conditions: in vivo, topical_or_ocular; summary of the method: as §2
Mus musculus [7] = assay: Inhibition of DMBA-initiated/TPA-promoted carcinogenesis in ICR mouse assessed as mouse bearing papillomas at 85 nmol administered 1 hr before TPA treatment measured after 4 weeks by two-stage carcinogenesis test; format: functional; design: scale not given: the % may be the effect or the level left; summary of the method: as §1
Mus musculus [8] = assay: Inhibition of DMBA-initiated/TPA-promoted carcinogenesis in ICR mouse assessed as mouse bearing papillomas at 85 nmol administered 1 hr before TPA treatment measured after 19 weeks by two-stage carcinogenesis test; format: functional; design: scale not given: the % may be the effect or the level left; summary of the method: as §1
Mus musculus [9] = assay: Inhibition of DMBA-initiated/TPA-promoted carcinogenesis in ICR mouse assessed as mouse bearing papillomas at 85 nmol administered 1 hr before TPA treatment measured after 10 weeks by two-stage carcinogenesis test; format: functional; design: scale not given: the % may be the effect or the level left; summary of the method: as §1
Mus musculus [10] = assay: Inhibition of DMBA-initiated/TPA-promoted carcinogenesis in ICR mouse assessed as mouse bearing papillomas at 85 nmol administered 1 hr before TPA treatment measured after 6 weeks by two-stage carcinogenesis test; format: functional; design: scale not given: the % may be the effect or the level left; summary of the method: as §1
Mus musculus [11] = assay: Inhibition of DMBA-initiated/TPA-promoted carcinogenesis in ICR mouse assessed as mouse bearing papillomas at 85 nmol administered 1 hr before TPA treatment measured after 3 weeks by two-stage carcinogenesis test; format: functional; design: scale not given: the % may be the effect or the level left; summary of the method: as §1
Mus musculus [12] = assay: Inhibition of DMBA-initiated/TPA-promoted carcinogenesis in ICR mouse assessed as mouse bearing papillomas at 85 nmol administered 1 hr before TPA treatment measured after 5 weeks by two-stage carcinogenesis test; format: functional; design: scale not given: the % may be the effect or the level left; summary of the method: as §1
Mus musculus [13] = assay: Inhibition of DMBA-initiated/TPA-promoted carcinogenesis in ICR mouse assessed as mouse bearing papillomas at 85 nmol administered 1 hr before TPA treatment measured after 8 weeks by two-stage carcinogenesis test; format: functional; design: scale not given: the % may be the effect or the level left; summary of the method: as §1
Mus musculus [14] = assay: Inhibition of DMBA-initiated/TPA-promoted carcinogenesis in ICR mouse assessed as mouse bearing papillomas at 85 nmol administered 1 hr before TPA treatment measured after 2 weeks by two-stage carcinogenesis test; format: functional; design: scale not given: the % may be the effect or the level left; summary of the method: as §1
Mus musculus [15] = assay: Inhibition of DMBA-initiated/TPA-promoted carcinogenesis in ICR mouse assessed as mouse bearing papillomas at 85 nmol administered 1 hr before TPA treatment measured after 13 weeks by two-stage carcinogenesis test; format: functional; design: scale not given: the % may be the effect or the level left; summary of the method: as §1
Mus musculus [16] = assay: Inhibition of DMBA-initiated/TPA-promoted carcinogenesis in ICR mouse assessed as mouse bearing papillomas at 85 nmol administered 1 hr before TPA treatment measured after 14 weeks by two-stage carcinogenesis test; format: functional; design: scale not given: the % may be the effect or the level left; summary of the method: as §1
Mus musculus [17] = assay: Inhibition of DMBA-initiated/TPA-promoted carcinogenesis in ICR mouse assessed as mouse bearing papillomas at 85 nmol administered 1 hr before TPA treatment measured after 12 weeks by two-stage carcinogenesis test; format: functional; design: scale not given: the % may be the effect or the level left; summary of the method: as §1
Mus musculus [18] = assay: Inhibition of DMBA-initiated/TPA-promoted carcinogenesis in ICR mouse assessed as mouse bearing papillomas at 85 nmol administered 1 hr before TPA treatment measured after 16 weeks by two-stage carcinogenesis test; format: functional; design: scale not given: the % may be the effect or the level left; summary of the method: as §1
Mus musculus [19] = assay: Inhibition of DMBA-initiated/TPA-promoted carcinogenesis in ICR mouse assessed as mouse bearing papillomas at 85 nmol administered 1 hr before TPA treatment measured after 9 weeks by two-stage carcinogenesis test; format: functional; design: scale not given: the % may be the effect or the level left; summary of the method: as §1
Mus musculus [20] = species: Mus musculus; assay: Toxicity in ICR mouse assessed as change in body weight; format: organism-based; conditions: in vivo
Summary of the method: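 Mice from the DMBA/TPA two-stage skin study received topical test compound in acetone before each TPA promotion. Body-weight gain was followed during the 20-week experiment. Food and water ad libitum, five mice per cage at 24 ± 2 °C.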

Mus musculus [21] = assay: Inhibition of DMBA-initiated/TPA-promoted carcinogenesis in ICR mouse assessed as mouse bearing papillomas at 85 nmol administered 1 hr before TPA treatment measured after 7 weeks by two-stage carcinogenesis test; format: functional; design: scale not given: the % may be the effect or the level left; summary of the method: as §1
Mus musculus [22] = assay: Inhibition of DMBA-initiated/TPA-promoted carcinogenesis in ICR mouse assessed as mouse bearing papillomas at 85 nmol administered 1 hr before TPA treatment measured after 15 weeks by two-stage carcinogenesis test; format: functional; design: scale not given: the % may be the effect or the level left; summary of the method: as §1
Mus musculus [23] = assay: Inhibition of DMBA-initiated/TPA-promoted carcinogenesis in ICR mouse assessed as mouse bearing papillomas at 85 nmol administered 1 hr before TPA treatment measured after 11 weeks by two-stage carcinogenesis test; format: functional; design: scale not given: the % may be the effect or the level left; summary of the method: as §1
Mus musculus [24] = assay: Inhibition of DMBA-initiated/TPA-promoted carcinogenesis in ICR mouse assessed as mouse bearing papillomas at 85 nmol administered 1 hr before TPA treatment measured after 1 week by two-stage carcinogenesis test; format: functional; design: scale not given: the % may be the effect or the level left; summary of the method: as §1

SMILES: O=c1[nH]c2ccccc2nc1Cl
- viability at 1000 molar ratio ([1]; Raji cells): 50%

SMILES: Nc1nc2ccccc2[nH]c1=O
- viability at 1000 molar ratio ([1]; Raji cells): 60%

SMILES: COc1ccccc1/C=N/Nc1nc2ccccc2[nH]c1=O
- viability at 1000 molar ratio ([1]; Raji cells): 60%

SMILES: O=c1[nH]c2ccccc2nc1N/N=C/c1ccccc1
- viability at 1000 molar ratio ([1]; Raji cells): 60%

SMILES: C=CCn1c(=O)c(N/N=C/c2ccccc2OC)nc2ccccc21
- viability at 1000 molar ratio ([1]; Raji cells): 60%

SMILES: C=CCn1c(=O)c(N/N=C/c2ccccc2)nc2ccccc21
- viability at 1000 molar ratio ([1]; Raji cells): 60%

SMILES: CCOC(=O)Cn1c(=O)c(N/N=C/c2ccccc2OC)nc2ccccc21
- viability at 1000 molar ratio ([1]; Raji cells): 60%

SMILES: CCOC(=O)Cn1c(=O)c(N/N=C/c2ccccc2)nc2ccccc21
- viability at 1000 molar ratio ([1]; Raji cells): 60%

SMILES: C=CCN(/N=C/c1ccccc1OC)c1nc2ccccc2n(CC=C)c1=O
- Activity (Mus musculus [2]): 73.3%
- Activity (Mus musculus [3]): 86.6%
- Activity (Mus musculus [4]): Non-toxic
- Activity (Mus musculus [5]): 80%
- Activity (Mus musculus [6]): Non-toxic
- Activity (Mus musculus [7]): 0%
- Activity (Mus musculus [8]): 86.6%
- Activity (Mus musculus [9]): 20%
- Activity (Mus musculus [10]): 0%
- Activity (Mus musculus [11]): 0%
- Activity (Mus musculus [12]): 0%
- Activity (Mus musculus [13]): 13.3%
- Activity (Mus musculus [14]): 0%
- Activity (Mus musculus [15]): 46.6%
- Activity (Mus musculus [16]): 60%
- Activity (Mus musculus [17]): 33.3%
- Activity (Mus musculus [18]): 66.6%
- Activity (Mus musculus [19]): 13.3%
- Activity (Mus musculus [20]): Non-toxic
- Activity (Mus musculus [21]): 0%
- Activity (Mus musculus [22]): 60%
- Activity (Mus musculus [23]): 26.6%
- Activity (Mus musculus [24]): 0%
- viability at 1000 molar ratio ([1]; Raji cells): 60%

SMILES: CCOC(=O)CN(/N=C/c1ccccc1OC)c1nc2ccccc2n(CC(=O)OCC)c1=O
- viability at 1000 molar ratio ([1]; Raji cells): 60%

SMILES: c1ccc2nc3c(nc2c1)nc1ccccn13
- viability at 1000 molar ratio ([1]; Raji cells): 60%

SMILES: c1ccc2nc3c(nc2c1)[nH]c1cccc[n+]13
- viability at 1000 molar ratio ([1]; Raji cells): 60%

SMILES: N#Cc1c(-c2ccccc2)nc(Sc2nc3ccccc3nc2Cl)[nH]c1=O
- viability at 1000 molar ratio ([1]; Raji cells): 60%

SMILES: N#Cc1c(-c2ccc(O)cc2)nc(Sc2nc3ccccc3nc2Cl)[nH]c1=O
- viability at 1000 molar ratio ([1]; Raji cells): 60%

SMILES: N#Cc1c(-c2ccc(F)cc2)nc(Sc2nc3ccccc3nc2Cl)[nH]c1=O
- viability at 1000 molar ratio ([1]; Raji cells): 60%

SMILES: Clc1nc2ccccc2nc1Sc1nc2ccccc2[nH]1
- viability at 1000 molar ratio ([1]; Raji cells): 60%

SMILES: Clc1nc2ccccc2nc1SCc1nc2ccccc2[nH]1
- viability at 1000 molar ratio ([1]; Raji cells): 60%

SMILES: Oc1nc2ccccc2nc1O
- viability at 1000 molar ratio ([1]; Raji cells): 60%

SMILES: Clc1nc2ccccc2nc1Cl
- viability at 1000 molar ratio ([1]; raji): 50%

SMILES: NNc1nc2ccccc2[nH]c1=O
- viability at 1000 molar ratio ([1]; Raji cells): 60%
